# Assay results: ChEMBL document CHEMBL3112437, “Virtual screening reveals allosteric inhibitors of the Toxoplasma gondii thymidylate synthase-dihydrofolate reductase” (Bioorg Med Chem Lett, 2014)
# Active and inactive are the calls of the source. The calls are words filed in the database; no cut-off is given here.
# Tests used:
# [1] = biological target: T1, Dihydrofolate reductase (Homo sapiens) (UniProt P00374); experiment: Inhibition of DHFR (unknown origin)
# T1 sequence (whole entry): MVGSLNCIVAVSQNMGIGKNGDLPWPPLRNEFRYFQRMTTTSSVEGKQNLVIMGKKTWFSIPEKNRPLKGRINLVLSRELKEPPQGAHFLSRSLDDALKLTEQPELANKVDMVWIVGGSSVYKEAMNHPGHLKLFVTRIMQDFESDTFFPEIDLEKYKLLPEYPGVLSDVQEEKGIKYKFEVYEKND
# [2] = biological target: T2, Bifunctional dihydrofolate reductase-thymidylate synthase (Toxoplasma gondii) (UniProt Q07422); experiment: Noncompetitive inhibition of Toxoplasma gondii TS-DHFR using methylenetetrahydrofolate as substrate at 25 uM by Michaelis-Menten plot analysis
# T2 sequence (whole entry): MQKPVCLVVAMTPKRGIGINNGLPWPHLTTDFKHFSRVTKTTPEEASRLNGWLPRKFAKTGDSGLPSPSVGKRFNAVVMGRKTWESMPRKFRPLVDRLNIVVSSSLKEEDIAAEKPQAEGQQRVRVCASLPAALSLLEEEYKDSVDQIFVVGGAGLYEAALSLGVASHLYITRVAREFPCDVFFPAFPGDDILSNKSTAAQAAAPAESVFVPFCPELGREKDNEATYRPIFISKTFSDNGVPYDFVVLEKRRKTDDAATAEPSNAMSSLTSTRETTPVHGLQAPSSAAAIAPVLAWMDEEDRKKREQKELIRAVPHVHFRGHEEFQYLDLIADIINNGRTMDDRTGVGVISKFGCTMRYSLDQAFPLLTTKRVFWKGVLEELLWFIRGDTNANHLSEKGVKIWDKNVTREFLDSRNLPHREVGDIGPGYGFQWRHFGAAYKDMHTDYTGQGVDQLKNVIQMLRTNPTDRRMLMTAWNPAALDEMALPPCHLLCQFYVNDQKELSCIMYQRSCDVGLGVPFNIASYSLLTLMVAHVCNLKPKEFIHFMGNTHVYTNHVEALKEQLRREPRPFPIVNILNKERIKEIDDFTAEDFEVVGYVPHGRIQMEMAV
# [3] = biological target: T3, Bifunctional dihydrofolate reductase-thymidylate synthase (Toxoplasma gondii, UniProt Q07422); experiment: Inhibition of Toxoplasma gondii TS-DHFR using methylenetetrahydrofolate/dUMP as sustrate preincubated for 10 mins followed by substrate addition
# T3 sequence (Q07422 whole entry): T2 sequence (whole entry)
# Procedure, shortened: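 T. gondii TS activity at varying compound concentrations. Compound was mixed with apo TS-DHFR, with no dUMP preincubation. Data were fit to a Michaelis-Menten curve to give IC50. Points in duplicate; SD between repeats.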
# [4] = biological target: T3, Bifunctional dihydrofolate reductase-thymidylate synthase; experiment: Inhibition of Toxoplasma gondii TS-DHFR using methylenetetrahydrofolate/dUMP as sustrate
# Procedure, shortened: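 T. gondii TS-DHFR was preincubated with dUMP before compound was added. TS activity was measured across varying compound concentrations. Data were fit to a Michaelis-Menten curve for IC50. Duplicate points; SD between repeats.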
# [5] = biological target: T2, Bifunctional dihydrofolate reductase-thymidylate synthase (Toxoplasma gondii); experiment: Mixed type inhibition of Toxoplasma gondii TS-DHFR using dUMP as substrate at 25 uM by Michaelis-Menten plot analysis
# [6] = biological target: T3, Bifunctional dihydrofolate reductase-thymidylate synthase; experiment: (§1) Inhibition of Toxoplasma gondii TS-DHFR by Michaelis-Menten plot analysis in presence of bovine serum albumin
# Procedure, shortened: (§2)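 Promiscuity (aggregation) check: TgTS-DHFR was preincubated with 0.1 mg/mL BSA before inhibitor was added. TS inhibitory potency was then determined.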
# [7] = biological target: T2, Bifunctional dihydrofolate reductase-thymidylate synthase (Toxoplasma gondii); experiment: as §1; procedure, shortened: as §2
inhibition [1],Structure (SMILES),inhibition [2],IC50 [3] [µM],IC50 [4] [µM],inhibition [5],IC50 [6] [µM],inhibition [7]
inactive,COC(=O)Nc1nc2cc(-c3nnc(O)c4ccccc34)ccc2[nH]1,Active,51,142,Active,139,–
–,O=C(Nc1ccccc1)OCc1ccc(-c2cc(C(F)(F)F)cc(C(F)(F)F)c2)o1,–,54,190,–,–,inactive
